Source: PubChem (several laboratories)
Only some compounds are listed: those with a hit (about 3% of all), similar ones and a draw of the others.
PfG6PD inh: PfG6PD (Plasmodium falciparum) enzyme inhibition; PfGluPho enzyme, NADPH resazurin-diaphorase fluorescence; inhibition, % at 20 µM; 350,000 compounds, 0.78% hits; AID 504690;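 active = inhibition reaching at least a set limit at 20 µM in the primary screen, cut at about 59% in these data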;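 also: 0% = DMSO wells with substrate and 100% = DMSO wells lacking glucose-6-phosphate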
B2AR ag: agonists of human beta-2 adrenergic receptor inducing internalization | P07550 | Am2.2-beta2AR cells, FAP receptor internalization, flow cytometry | response, % (concentration not given with the values) | 340,000 compounds, 0.43% hits | AID 504454;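 active = response above a set limit, near 3 SD of response in nonfluorescent compounds, cut at about 42% in these data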
MC4R barr agon: human MC4R agonism via beta-arrestin. activation, % at 8.9 µM. AID 540308. 360,000 compounds, 0.98% hits. P32245. U2OS MC4R beta-arrestin complementation, luminescence; percent of melanotan II response, DMSO zero;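 active = activation above a per-plate cutoff, the mean activation of sample wells on that plate plus 3 SD, cut at about 8% in these data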
MC4R antagonist: human MC4R antagonism in cAMP assay | MC4R-expressing cells, MTII-stimulated cAMP, LANCE TR-FRET | inhibition, % at 6.5 µM | 360,000 compounds, 0.48% hits | AID 540295;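 active = inhibition above its plate's cutoff, the mean of tested wells on that plate plus 3 SD, cut at about 29% in these data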;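 also: 0% = Melanotan II alone and 100% = Melanotan II plus saturating MCL0020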
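system = U2OS cells with stable human MC4R expression | also added = Melanotan II challenge after compound preincubation | dosing = one concentration, 6.5 µM nominal | incubation = compound 30 min, challenge 1 h, detection 1 h | measured by = TR-FRET with Eu-cAMP and labeled anti-cAMP, 671 nm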
ABHD5 PLIN5 PPI: ABHD5-PLIN5 protein interaction inhibition; inhibition, % at 4 µM; 360,000 compounds, 0.78% hits; Split G. princeps luciferase complementation, luminescence, 4 h; Q00G26+Q8WTS1;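 active = inhibition above the mean inhibition across every tested compound plus 3 SD, cut at about 22% in these data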;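 also: 0% = DMSO only wells and the 100% control is not disclosed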
Target sequence (Q00G26 whole entry, looked up): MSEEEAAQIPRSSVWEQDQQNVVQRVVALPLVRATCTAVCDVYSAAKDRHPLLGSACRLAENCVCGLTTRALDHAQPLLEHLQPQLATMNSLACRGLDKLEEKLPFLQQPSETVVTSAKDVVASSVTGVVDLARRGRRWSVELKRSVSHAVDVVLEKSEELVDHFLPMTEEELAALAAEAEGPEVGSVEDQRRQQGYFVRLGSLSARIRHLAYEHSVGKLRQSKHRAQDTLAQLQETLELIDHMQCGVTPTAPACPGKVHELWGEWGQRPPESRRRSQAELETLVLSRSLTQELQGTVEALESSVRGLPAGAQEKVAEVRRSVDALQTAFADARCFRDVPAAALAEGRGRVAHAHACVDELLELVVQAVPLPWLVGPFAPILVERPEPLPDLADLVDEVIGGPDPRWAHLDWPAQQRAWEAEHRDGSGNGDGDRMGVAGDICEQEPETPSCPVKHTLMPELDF
Target sequence (Q8WTS1 whole entry, looked up): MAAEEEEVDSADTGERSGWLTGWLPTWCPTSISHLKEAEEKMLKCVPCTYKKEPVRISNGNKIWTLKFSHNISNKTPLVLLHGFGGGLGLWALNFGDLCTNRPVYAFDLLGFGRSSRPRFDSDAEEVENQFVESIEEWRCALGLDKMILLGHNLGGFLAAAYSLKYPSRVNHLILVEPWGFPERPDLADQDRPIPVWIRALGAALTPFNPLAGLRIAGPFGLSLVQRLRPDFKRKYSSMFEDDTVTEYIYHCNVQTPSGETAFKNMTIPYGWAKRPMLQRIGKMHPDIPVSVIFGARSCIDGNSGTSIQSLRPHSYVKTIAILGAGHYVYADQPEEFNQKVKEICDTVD
PfGluPho conf: PfG6PD inhibition, single-dose confirmed; shares compounds with PfG6PD inh; recombinant PfGluPho, NADPH-diaphorase-resazurin fluorescence; inhibition, % at 20 µM; 2,400 compounds, 34% hits; AID 504753;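 active = inhibition of at least 50% at 20 µM in any single replicate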;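 also: 0% = DMSO with substrate and 100% = DMSO lacking glucose-6-phosphate substrate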
Diaphorase 10uM: diaphorase inhibition or oxidation at 10 uM NADPH; AID 504862; inhibition, % at 20 µM; shares compounds with PfG6PD inh; diaphorase-coupled resazurin reduction, fluorescence, NADPH 10 uM; 820 compounds, 39% hits;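 active = average inhibition reaching 50% or more with the compound at 20 µM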;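 also: resorufin red fluorescence formed as diaphorase reduces resazurin using NADPH; 0% = DMSO with enzyme and 100% = DMSO without enzyme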
Diaph ctr 30uM: counter-screen for P. falciparum G6PD inhibitors: diaphorase inhibitors, oxidizers. inhibition, % at 20 µM. AID 504863. Diaphorase/resazurin coupled assay, resorufin fluorescence, 30 uM NADPH. 820 compounds, 29% hits. shares compounds with PfG6PD inh;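 active = inhibition averaging 50% or more, tested at 20 µM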;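 also: 0% = DMSO with enzyme and 100% = DMSO wells lacking diaphorase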
cAMP nonselect: U2OS forskolin cAMP inhibition counter-screen; 1,600 compounds, 26% hits; parental U2OS, LANCE TR-FRET; inhibition, % at 6.5 µM; AID 602193; shares compounds with MC4R antagonist;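 active = mean inhibition over triplicates above the low-control well mean plus 3 SD, set per campaign, cut at about 13% in these data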;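 also: signal is single emission at 671 nm which falls as cellular cAMP rises; 0% = forskolin-stimulated wells and 100% = buffer without forskolin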
MC4R cAMP antag: human MC4R cAMP antagonism confirmation. shares compounds with MC4R antagonist. MC4R-expressing cells, MTII-stimulated cAMP, TR-FRET. inhibition, % at 6.5 µM. 1,600 compounds, 27% hits; in the data active = inhibition above about 29%;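 also: 0% = agonist stimulated wells alone and 100% = agonist stimulated wells plus saturating reference antagonist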
ABHD5 PLIN5 conf: confirmation of human ABHD5-PLIN5 interaction inhibitors; shares compounds with ABHD5 PLIN5 PPI; biochemical ABHD5-PLIN5 interaction, luminescence; inhibition, % at 4 µM; 2,200 compounds, 67% hits; in the data active = inhibition above about 23%;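 also: 0% = DMSO vehicle wells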
HNF4 counter: counter-screen for ABHD5-PLIN5 inhibitors: HNF4 split-luciferase; HNF4 dimerization, luminescence, biochemical; AID 651674; inhibition, % at 4 µM; shares compounds with ABHD5 PLIN5 PPI; 2,200 compounds, 77% hits;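 active = mean inhibition across replicate wells exceeding the computed hit threshold, cut at about 13% in these data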;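 also: light from luciferase halves that rejoin when HNF4 fusion proteins dimerize; 0% = DMSO only wells and the 100% control is not given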
* = called active by the depositor; x = no result given; ! = not confirmed by another sample.

SMILES	PfG6PD inh	B2AR ag	MC4R barr agon	MC4R antagonist	ABHD5 PLIN5 PPI	PfGluPho conf	ABHD5 PLIN5 conf	HNF4 counter	others
Cc1ccc(S(=O)(=O)N2C[C@H]3C(=O)C[C@@H](c4ccccc4)N(S(=O)(=O)c4ccc(Br)cc4)[C@H]3C[C@H]2c2ccccc2)cc1	x	x	x	x	-3	x	x	x
CCCN1C(=O)/C(=c2\sc3nc(=O)c(Cc4ccc(C)cc4)nn3c2=O)c2ccccc21	34	5	2	-3	-10	x	x	x
COc1ccc(Cl)cc1N(C(C)C(=O)NC1CCCC1)S(C)(=O)=O (configuration not stated)	-6	1	-2	-6	0	x	x	x
CCC(C)[C@H](NC(=O)C1CC(=O)N(c2ccc(OC)cc2)C1)C(=O)NC1CCCC1 (some centres not stated)	-5	-2	-2	4	-1	x	x	x
COc1ccccc1NS(=O)(=O)c1cccc(C(=O)N/N=C2\CC(=O)CC(C)(C)C2)c1	-15	18	-3	0	1	x	x	x
S=C(Nc1cc(Cl)ccc1Cl)Nn1cnnc1	54	6	2	6	-4	x	x	x
COc1cccc(Cn2c(C(C)n3c(C)nc4ccccc43)nc3ccccc32)c1 (configuration not stated)	x	x	x	x	4	x	x	x
CC(C)CCn1c(Sc2nc3ccccc3o2)nc2c1c(=O)[nH]c(=O)n2C	39	-7	-1	4	6	x	x	x
O=S(=O)(/N=S1\CC=CCN1S(=O)(=O)c1ccccc1)c1ccccc1 (configuration not stated)	64*	-4	0	26	92*	22	17	85*
CC(C)(C=O)C1=CC(=O)c2ccccc2C1=O	119*	66*	-5	10	34*	103*	81*	103*	Diaphorase 10uM=85*;Diaph ctr 30uM=66*
Cc1ccc(C)c(NC(=O)CSc2nncn2C)c1	-2	7	0	-4	2	x	x	x
COC(=O)Nc1nc2c(C)cccc2s1	-13	3	-2	3	3	x	x	x
C[C@@H]1CN([C@H](C)CO)C(=O)c2cc(-c3ccccc3)cnc2O[C@@H]1CN(C)C(=O)C1CCOCC1	5	x	-1	7	1	x	x	x
Clc1nssc1=Nc1ccc(Br)cc1	79*	5	-1	-1	24*	29	23*	71*
CC(=O)Cc1cc(O)c2ccccc2c1OC(=O)c1ccccc1	66*	11	-1	10	67*	6	84*	54*
Cc1[nH]c2ccccc2c1C1=CC(=O)C=CC1=O	129*	32	-3	20	49*	114*	46*	80*	Diaphorase 10uM=93*;Diaph ctr 30uM=53*
COc1cc(N2C(=O)C=CC2=O)ccc1N1C(=O)C=CC1=O	121*	8	-4	103*	52*	105*	75*	111*	Diaphorase 10uM=-1;Diaph ctr 30uM=-18;cAMP nonselect=62*;MC4R cAMP antag=79*
COCCCn1cc(CN2CC(N3CCSCC3)CS2(=O)=O)nn1 (configuration not stated)	x	x	x	x	12	x	x	x
O=[N+]([O-])c1ccccc1N(S(=O)(=O)c1ccccc1)S(=O)(=O)c1ccccc1	6	5	-2	8	-6	x	x	x
Cc1ccc(-c2nnc(CSc3nnc(COc4ccccc4)n3-c3ccccc3)o2)cc1	3	-12	0	4	1	x	x	x
CN(C)CCNC(C(=O)Nc1cc(Cl)cc(Cl)c1)c1ccccc1 (configuration not stated)	13	9	1	4	11	x	x	x
Clc1nssc1=Nc1nncs1	100*	1	-3	-10	73*	82*	64*	101*	Diaphorase 10uM=1;Diaph ctr 30uM=-16
CC(=O)Nc1ccc2c(=O)n(-c3ccccc3)sc2c1	127*	x	-2	9	79*	105*	69*	117*	Diaphorase 10uM=-16;Diaph ctr 30uM=1
CC(C)(C)N(Cc1ccccc1)C(=O)COC(=O)/C=C/c1ccc2c(c1)OCO2	-4	0	0	19	4	x	x	x
COc1cccc(/C=N/NC(=O)CCC(=O)Nc2ccc(Br)cc2)c1	-1	-9	-1	-1	-10	x	x	x
SMILES	PfG6PD inh	B2AR ag	MC4R barr agon	MC4R antagonist	ABHD5 PLIN5 PPI	PfGluPho conf	ABHD5 PLIN5 conf	HNF4 counter	others
CC(C)C[C@@H]1CN=C(N)N1C[C@@H]1CCCN1C[C@@H](C(C)C)N1C[C@@H](Cc2ccccc2)N(CCc2ccc(Cl)c(Cl)c2)C1=N	-4	9	0	7	6	x	x	x
O=C1C=CC(=Nc2ccc3c(c2)Cc2cc(F)ccc2-3)O1	61*	9	-2	23	29*	4	33*	60*
CCOC(=O)[C@]12CCC=C1N(Cc1ccc(Cl)cc1Cl)C(=O)[C@H](CC(=O)N1CCCC1)C2	x	x	x	x	4	x	x	x
Nc1ccccc1SSc1ccccc1N	69*	1	-3	3	60*	44	88*	104*
COc1cccc(C(=O)Nc2sc(C(C)C)cc2C(N)=O)c1OC	98*	5	0	30*	3	23	x	x	cAMP nonselect=2;MC4R cAMP antag=20
CCOC(=O)c1c(-c2ccc(C)o2)csc1NC(=O)COC(=O)c1cccs1	59*	8	-1	31*	27*	-3	10	28*	cAMP nonselect=4;MC4R cAMP antag=15
S=c1[nH]ncc2ccccc12	-2	5	-1	-9	-6	x	x	x
CCCC(=O)OCCNc1cc(Sc2nc3ccccc3[nH]2)c2nonc2c1[N+](=O)[O-]	65*	37	-2	-26	50*	39	61*	110*
